Assay results gathered from unrelated publications.
Protocols differ between the studies behind these lines.
Target: Sodium-dependent dopamine transporter (SLC6A3, Homo sapiens, UniProt Q01959)

Clc1ccc(C(c2ccc(Cl)cc2)c2nnnn2CCCCN2CCN(Cc3ccccc3)CC2)cc1
inhibition (transporter uptake, inhibitor; HEK293; 1 µM): 91.7%

CCN(CC)c1ccc(C2Nc3ccc(C(=O)c4ccccc4)cc3NC3=C2C(=O)CC(C)(C)C3)cc1 (stereo not drawn)
inhibition (ligand displacement, radioligand; 10 µM): 69%

Cc1cc(-c2nc(CN3CCNCC3)no2)cc2c1C(=O)N(Cc1ccc(OC(F)(F)F)cc1)C2
inhibition (ligand displacement, radioligand; 10 µM): 44%

CCN(Cc1ccccc1C(F)(F)F)C(=O)C1CCN(S(=O)(=O)c2ccc3[nH]ncc3c2)CC1
inhibition (ligand displacement, radioligand; 10 µM): 39%

N#Cc1cc(Cn2c(N3CCCC3)nc3ccccc32)ccc1F
inhibition (ligand displacement; 10 µM): 19.3%

O=C1N=C(N2CCCCN2)S/C1=C\c1ccc(F)cc1O
inhibition (ligand displacement, radioligand; 10 µM): < 10%

Nc1ccc(-c2ccncc2)cc1NC(=O)N1CCCC1
inhibition (ligand displacement, radioligand; 10 µM): 21%

COc1cc(NC(C)=O)c(Cl)cc1C(=O)Nc1nccs1
inhibition (cell-free assay; 10 µM): 5.5%

Fc1ccc(C(c2ccc(F)cc2)c2nnnn2CCCCN2CCN(CCCc3ccccc3)CC2)cc1
inhibition (transporter uptake, inhibitor; HEK293; 1 µM): 56.2%

CCCNc1nc2ccccc2n1Cc1ccc(Cl)cc1
inhibition (ligand displacement; 10 µM): 24.3%

Clc1ccc(C(c2ccccc2)c2nnnn2CCCN2CCC(CCCc3ccccc3)CC2)cc1 (stereo not drawn)
inhibition (transporter uptake, inhibitor; HEK293; 1 µM): 89.6%

Oc1cccc(Nc2nc(-c3ccc(F)cc3F)cs2)c1
inhibition (cell-free assay; 10 µM): 49.8%
